≈ marks a conversion by molar mass, not a printed value.
Tests used:
[1] = Tmax in female rat at 15 mg/kg, po; assay type: ADME, organism-based; parameters: dose 15 mg/kg, route oral; conditions: in vivo
Procedure, shortened: (§1)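 Male and female rats received single oral doses of 5, 15 or 45 mg/kg, with 5 mg/kg iv as a reference arm. Tmax was read from the plasma concentration–time profile for each gender.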

[2] = test system: Rattus norvegicus; test: Toxicity in female rat assessed as effect on platelet count at 200 to 300 mg/kg/day, po bid administered for 4 weeks (reference value: 654.6 x 10^9/L); assay type: organism-based; parameters: route oral; conditions: in vivo, 672 h
[3] = test system: Enterococcus; test: Bacteriostatic activity against vancomycin-sensitive Enterococcus; assay type: functional
[4] = test system: Rattus norvegicus; test: Toxicity in female rat assessed as effect on WBC count at 100 mg/kg/day, po bid administered for 4 weeks (reference value: 3.66 x 10^9/L); assay type: organism-based; parameters: route oral; conditions: in vivo, 672 h
[5] = test system: Rattus norvegicus; test: Toxicity in female rat assessed as effect on hematocrit level at 100 mg/kg/day, po bid administered for 4 weeks (reference value: 39.08%); assay type: organism-based; parameters: route oral; conditions: in vivo, 672 h
[6] = test system: Rattus norvegicus; test: Toxicity in female rat assessed as effect on lymphocyte count at 100 mg/kg/day, po bid administered for 4 weeks (reference value: 74.8%); assay type: organism-based; parameters: route oral; conditions: in vivo, 672 h
[7] = test system: Staphylococcus aureus; test: Antibacterial activity against Staphylococcus aureus measured after 3 serial passages; assay type: functional
[8] = test system: Rattus norvegicus; test: Toxicity in female rat assessed as effect on hemoglobin level at 100 mg/kg/day, po bid administered for 4 weeks (reference value: 141.8 g/L); assay type: organism-based; parameters: route oral; conditions: in vivo, 672 h
[9] = test system: Streptococcus pneumoniae; test: Antibacterial activity against penicillin-sensitive Streptococcus pneumoniae isolate 0806 in po dosed mouse systemic infection model; assay type: functional; conditions: isolate 0806, po
[10] = test system: Enterococcus faecium; test: Bacteriostatic activity against vancomycin-sensitive Enterococcus faecium; assay type: functional
[11] = Tmax in male rat at 45 mg/kg, po; assay type: ADME, organism-based; parameters: dose 45 mg/kg, route oral; conditions: in vivo; procedure, shortened: as §1
[12] = Elimination half life in fasted human at 600 mg, po administered as single dose; assay type: ADME, organism-based; conditions: in vivo, read-out: beta t1/2 (converted)
Procedure, shortened: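 Healthy volunteers (12; six of each sex) in a three-period Latin-square crossover. Each received single oral doses of 300, 600 and 900 mg under fasting conditions, with a 1-week washout between doses. Parameters from a noncompartmental model.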

[13] = test system: Staphylococcus aureus; test: Antibacterial activity against methicillin-sensitive Staphylococcus aureus ATCC 29213 in mouse thigh infection model assessed as reduction of log10 CFU per thigh at 80 mg/kg, po; assay type: functional
Procedure, shortened: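 Mouse thigh infection with S. aureus ATCC29213 (MSSA), 10 animals per dosing group. Oral doses were 5, 10, 20, 40 and 80 mg/kg. The read-out was log CFU per thigh after treatment, and the reduction (ΔLogCFU/thigh) was reported.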

[14] = test system: Rattus norvegicus; test: Toxicity in female rat assessed as effect on lymphocyte count at 200 to 300 mg/kg/day, po bid administered for 4 weeks (reference value: 74.8%); assay type: organism-based; parameters: route oral; conditions: in vivo, 672 h
[15] = Half life in female rat at 5 mg/kg, po; assay type: ADME, organism-based; parameters: dose 5 mg/kg, route oral; conditions: in vivo
[16] = test system: Rattus norvegicus; test: Toxicity in female rat assessed as effect on RBC count at 100 mg/kg/day, po bid administered for 4 weeks (reference value: 7.28 x 10^12/L); assay type: organism-based; parameters: route oral; conditions: in vivo, 672 h
[17] = test system: Staphylococcus aureus; test: Antibacterial activity against methicillin-resistant Staphylococcus aureus isolate 0605 in mouse thigh infection model assessed as reduction of log10 CFU per thigh at 10 mg/kg, po; assay type: functional
[18] = test system: Staphylococcus aureus; test: Antibacterial activity against methicillin-resistant Staphylococcus aureus isolate 0605 in mouse thigh infection model assessed as reduction of log10 CFU per thigh at 80 mg/kg, po; assay type: functional
[19] = test system: Rattus norvegicus; test: Toxicity in rat assessed as rate of body weight gain at 100 mg/kg, po bid measured over 4 weeks of test period; assay type: organism-based; parameters: dose 100 mg/kg, route oral; conditions: in vivo, 672 h
[20] = test system: Rattus norvegicus; test: Toxicity in female rat assessed as effect on reticulocyte count at 100 mg/kg/day, po bid administered for 4 weeks (reference value: 1.48%); assay type: organism-based; parameters: route oral; conditions: in vivo, 672 h
[21] = target: Cytochrome P450 2C9 (Homo sapiens, UniProt P11712); test: Inhibition of CYP2C9 (unknown origin) at 1 to 200 uM; assay type: ADME
Chain of Cytochrome P450 2C9 (P11712 whole entry): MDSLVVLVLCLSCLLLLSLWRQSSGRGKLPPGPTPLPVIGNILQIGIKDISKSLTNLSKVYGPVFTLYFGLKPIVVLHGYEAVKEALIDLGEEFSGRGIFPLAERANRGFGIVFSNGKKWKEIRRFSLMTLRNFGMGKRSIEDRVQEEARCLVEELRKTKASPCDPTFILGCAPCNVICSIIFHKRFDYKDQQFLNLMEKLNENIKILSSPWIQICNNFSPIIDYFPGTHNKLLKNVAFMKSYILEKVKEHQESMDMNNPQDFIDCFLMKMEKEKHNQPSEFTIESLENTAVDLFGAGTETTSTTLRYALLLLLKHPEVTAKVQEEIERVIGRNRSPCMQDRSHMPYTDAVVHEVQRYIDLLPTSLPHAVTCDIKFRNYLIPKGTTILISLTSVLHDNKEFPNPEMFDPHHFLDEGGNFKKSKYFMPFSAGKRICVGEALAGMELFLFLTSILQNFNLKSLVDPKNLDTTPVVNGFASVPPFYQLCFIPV

[22] = test system: Streptococcus pneumoniae; test: Antibacterial activity against penicillin intermediate-sensitive Streptococcus pneumoniae ATCC 49619 clinical isolate; assay type: functional
[23] = AUC (0 to 24 hrs) in human at 800 mg, po administered as single dose with meal measured on day 1; assay type: ADME, organism-based; parameters: dose 800 mg, time < 24 hr, route oral; conditions: plasma
Procedure, shortened: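 Randomized, double-blind, placebo-controlled multiple-dose study in 32 healthy subjects (half male, half female). Subjects took 28 oral doses of 600 or 800 mg over 15 days, each with a meal. A single dose was given on days 1 and 15 for full PK, and doses were given Q12h from day 2 to day 14. AUC0−24 was measured on days 1 and 15.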

O=C1C=CN(c2c(F)cc(N3C[C@H](CNc4ccon4)OC3=O)c(F)c2F)CC1 [CONTEZOLID]
Tmax [1]: 1.17 h
Activity [2]: 464.2 ×10⁹ /L
MIC50 [3]: 1 µg/mL (≈ 2.45 µM)
MIC90 [3]: 1 µg/mL (≈ 2.45 µM)
Activity [4]: 3.14 ×10⁹ /L
Activity [5]: 36.48%
Activity [6]: 78.8%
MIC [7]: 2 µg/mL (≈ 4.9 µM)
Activity [8]: 134.8 g/L
ED50 [9]: 22 mg/kg
MIC50 [10]: 1 µg/mL (≈ 2.45 µM)
MIC90 [10]: 1 µg/mL (≈ 2.45 µM)
Tmax [11]: 1 h
half-life [12]: 3.31 h
deltalog10CFU [13]: 3.73
Activity [14]: 71.8%
half-life [15]: 2.07 h
Activity [16]: 6.67 ×10¹² /L
deltalog10CFU [17]: 2.47
deltalog10CFU [18]: 4.53
Activity [19]: Non-toxic
Activity [20]: 1.46%
inhibition (INH) [21]: Not Active
MIC [22]: 1 µg/mL (≈ 2.45 µM)
AUC(0-t) at 24 h [23]: 91800 ng·h/mL
